Data set [1] has as its target T1, Poly(ADP-ribose) glycohydrolase (Homo sapiens, UniProt Q86W56). Put plainly: Inhibition of human full length PARG using Bt-NAD ribosylated PARP1 substrate after 10 mins by TR-FRET assay.
Data set [2] addresses T1, Poly(ADP-ribose) glycohydrolase. Put plainly: Inhibition of PARG in human HeLa cells assessed as induction of MMS-induced PAR chains preincubated for 1 hr followed by MMS addition and measured after 1 hr by Alexofluor 488-conjugated secondary antibody and Hoechst 33342 staining based assay. It is filed as cell-based. Summed up: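 Acute (1 h) cell-based proof-of-mechanism assay measuring persistence of PAR chains, i.e. blockade of PARG-mediated PAR degradation, across a dose range. EC50 values are means of at least 4 independent measurements, with standard deviations.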

Data set [3] is described as follows: Clearance in human liver microsomes. On the technique in general: Liver microsomes are vesicles of endoplasmic reticulum, rich in cytochrome P450 enzymes.

This is an account of results in ChEMBL document CHEMBL4261639, “Cell-Active Small Molecule Inhibitors of the DNA-Damage Repair Enzyme Poly(ADP-ribose) Glycohydrolase (PARG): Discovery and Optimization of Orally Bioavailable Quinazolinedione Sulfonamides” (J Med Chem, 2018).

As a reminder, the EC50 is the concentration that produces a half-maximal response. The microsomal CLint is the rate of metabolic loss divided by the concentration.

T1 sequence (Q86W56 whole entry): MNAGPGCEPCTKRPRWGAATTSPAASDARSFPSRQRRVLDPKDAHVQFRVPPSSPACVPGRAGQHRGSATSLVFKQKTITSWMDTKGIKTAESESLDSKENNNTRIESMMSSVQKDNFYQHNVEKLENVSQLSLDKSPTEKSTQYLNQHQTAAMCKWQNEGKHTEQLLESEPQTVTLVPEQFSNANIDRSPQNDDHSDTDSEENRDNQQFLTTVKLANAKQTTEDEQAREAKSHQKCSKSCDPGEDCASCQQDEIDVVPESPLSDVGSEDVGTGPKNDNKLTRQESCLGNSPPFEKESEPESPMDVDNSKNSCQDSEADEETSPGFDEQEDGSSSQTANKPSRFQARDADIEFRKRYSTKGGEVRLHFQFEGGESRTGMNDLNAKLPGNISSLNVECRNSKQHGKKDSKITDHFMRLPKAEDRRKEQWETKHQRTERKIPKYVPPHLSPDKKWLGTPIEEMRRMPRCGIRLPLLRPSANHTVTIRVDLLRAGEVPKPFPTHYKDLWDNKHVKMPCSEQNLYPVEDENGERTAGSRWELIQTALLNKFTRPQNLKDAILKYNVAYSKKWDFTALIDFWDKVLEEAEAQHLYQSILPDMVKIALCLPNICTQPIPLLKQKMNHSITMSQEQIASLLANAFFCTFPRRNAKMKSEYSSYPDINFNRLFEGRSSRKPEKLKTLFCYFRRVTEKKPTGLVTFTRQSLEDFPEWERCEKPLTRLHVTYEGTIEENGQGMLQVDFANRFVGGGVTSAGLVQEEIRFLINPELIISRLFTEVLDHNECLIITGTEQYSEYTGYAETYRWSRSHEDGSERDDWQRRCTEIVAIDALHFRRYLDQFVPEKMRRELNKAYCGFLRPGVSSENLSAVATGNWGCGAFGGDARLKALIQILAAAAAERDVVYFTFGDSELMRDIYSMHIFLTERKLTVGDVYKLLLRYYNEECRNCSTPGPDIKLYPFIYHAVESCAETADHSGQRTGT

Regarding `N#CC1(NS(=O)(=O)c2ccc3c(c2)C(=O)c2ccccc2C3=O)CC1`, the values for the EC50 in data set [1] and in data set [2] were 3300 nM and 19000 nM, respectively.
The corresponding values for `CCn1c(=O)c2cc(S(=O)(=O)NC3(C#N)CC3)ccc2n(CC)c1=O` are 1800 nM and 5600 nM.
As to `Cn1c(=O)c2cc(S(=O)(=O)NC3(C)CC3)ccc2n(CC#N)c1=O`, the EC50 was found to be 2800 nM in data set [1] and 8900 nM in data set [2].
As to `Cn1cc(Cn2c(=O)c3cc(S(=O)(=O)NC4(C)CC4)ccc3n(CC3CC3)c2=O)cn1`, the EC50 in data set [1] amounted to 29 nM; in data set [2], 56 nM. Moreover, the microsomal CLint in data set [3] amounted to 81 µL/min/mg.
For `Cc1nnc(Cn2c(=O)c3cc(S(=O)(=O)NC4(C)CC4)ccc3n(C)c2=O)o1`, in data set [1], the EC50 was 1800 nM.
Same read-out and setting: in the case of `Cc1cc(Cn2c(=O)c3cc(S(=O)(=O)NC4(C)CC4)ccc3n(C)c2=O)on1` it was 470 nM.
In the case of `CN(C)CCn1c(=O)n(C)c(=O)c2cc(S(=O)(=O)NC3(C)CC3)ccc21`, the EC50 was 2000 nM in data set [1] and 6400 nM in data set [2].
`CCn1c(=O)n(Cc2cnn(C)c2)c(=O)c2cc(S(=O)(=O)NC3(C)CC3)ccc21` came in with a microsomal CLint in data set [3] of 35 µL/min/mg.
Turning to `CCn1c(=O)c2cc(S(=O)(=O)NC3(C)CC3)ccc2n(CC)c1=O`, the EC50 in data set [1] was 1500 nM; in data set [2] it was 1100 nM.
For the compound `Cc1nc(C)c(Cn2c(=O)n(Cc3cnn(C)c3)c(=O)c3cc(S(=O)(=O)NC4(C)CC4)ccc32)s1`, the figures for the EC50 in data set [1] and in data set [2] were 6 nM and 20 nM, respectively. The compound further showed a microsomal CLint in data set [3] of 97 µL/min/mg.
For the compound `Cn1c(=O)c2cc(S(=O)(=O)NC3(C)CC3)ccc2n(CC2CCCCC2)c1=O`, the EC50 came to 560 nM in data set [1] and 2700 nM in data set [2].
`Cn1c(=O)n(Cc2cnn(CC#N)c2)c(=O)c2cc(S(=O)(=O)NC3(C)CC3)ccc21`: the EC50 in data set [1] amounted to 370 nM.
On to `CC1(NS(=O)(=O)c2ccc3c(c2)C(=O)c2ccccc2C3=O)CC1`, for which the EC50 in data set [1] is 6000 nM; in data set [2] it was 6600 nM.
As for `CCn1c(=O)n(C)c(=O)c2cc(S(=O)(=O)NC3(C)CC3)ccc21`, the EC50 in data set [1] turned out to be 1300 nM; in data set [2], 3600 nM.
On the same counts, the results for `C#CCn1c(=O)n(C)c(=O)c2cc(S(=O)(=O)NC3(C)CC3)ccc21` are 710 nM and 250 nM.
As to `Cc1cc(Cn2c(=O)c3cc(S(=O)(=O)NC4(C)CC4)ccc3n(C)c2=O)no1`, in data set [1], the EC50 turned out to be 5200 nM.
Regarding `O=C1c2ccccc2C(=O)c2cc(S(=O)(=O)NC3CC3)ccc21`, the figures for the EC50 in data set [1] and in data set [2] were 13000 nM and 22000 nM, respectively.
`Cc1noc(C)c1Cn1c(=O)c2cc(S(=O)(=O)NC3(C)CC3)ccc2n(C)c1=O` displayed an EC50 in data set [1] of 620 nM.
Consider `COCCn1c(=O)n(C)c(=O)c2cc(S(=O)(=O)NC3(C)CC3)ccc21`, for which the figures for the concentration for a half-maximal effect (EC50) in data set [1] and in data set [2] were 1100 nM and 6100 nM, respectively.
In the case of `C#CCn1c(=O)n(Cc2cnn(C)c2)c(=O)c2cc(S(=O)(=O)NC3(C)CC3)ccc21`, the results for the EC50 in data set [1] and in data set [2] were 52 nM and 130 nM, respectively. The compound also had a microsomal CLint in data set [3] of 42 µL/min/mg.
Regarding `Cc1noc(Cn2c(=O)c3cc(S(=O)(=O)NC4(C)CC4)ccc3n(C)c2=O)n1`, it took 5000 nM to reach a half-maximal effect in data set [1] (EC50).
Regarding `C#CCn1c(=O)n(Cc2cnc(C)s2)c(=O)c2cc(S(=O)(=O)NC3(C)CC3)ccc21`, the half-maximal effective concentration (EC50) worked out at 45 nM in data set [1] and 82 nM in data set [2]. For the same compound, the microsomal CLint in data set [3] is 100 µL/min/mg.
As for `Cn1c(=O)c2cc(S(=O)(=O)NC3(C)CC3)ccc2n(Cc2ccccc2)c1=O`, the figures for the 50% effective concentration (EC50) in data set [1] and in data set [2] were 1300 nM and 2300 nM, respectively.
The corresponding values for `Cn1c(=O)[nH]c2ccc(S(=O)(=O)NC3(C)CC3)cc2c1=O` are 4000 nM and 8100 nM.
Consider `Cc1nonc1Cn1c(=O)c2cc(S(=O)(=O)NC3(C)CC3)ccc2n(C)c1=O`, for which, in data set [1], the EC50 was found to be 2100 nM.
As for `Cn1c(=O)c2cc(S(=O)(=O)NC3(C#N)CC3)ccc2n(C)c1=O`, the EC50 in data set [1] is 5000 nM; in data set [2], 14000 nM.
For the compound `Cn1c(=O)n(Cc2ccno2)c(=O)c2cc(S(=O)(=O)NC3(C)CC3)ccc21`, the EC50 in data set [1] was 1200 nM.
Consider `Cc1oncc1Cn1c(=O)c2cc(S(=O)(=O)NC3(C)CC3)ccc2n(C)c1=O`, for which the EC50 in data set [1] worked out at 770 nM.
